Assay results from ChEMBL document CHEMBL4706586, “Structure-activity relationships for a series of (Bis(4-fluorophenyl)methyl)sulfinylethyl-aminopiperidines and -piperidine amines at the dopamine transporter: Bioisosteric replacement of the piperazine improves metabolic stability” (Eur J Med Chem, 2020).
pKi: −log10 of the molar value.

Experiments:
[1] = molecular target: Sigma non-opioid intracellular receptor 1 (Cavia porcellus, UniProt Q60492); assay: Displacement of [3H](+)-pentazocine from sigma 1 receptor in guinea pig brain cortex membranes after 120 mins by scintillation counting analysis; assay type: cell membranes, Membrane
How it was run: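 Male guinea pig cortex membranes in 10 mM Tris-HCl/0.32 M sucrose pH 7.4, 5.0 mg/well original wet weight; [3H](+)-pentazocine 3 nM final; inhibitor serial dilutions in 30% DMSO vehicle, triplicate; 120 min at RT; nonspecific with 10 μM PRE084 or (+)-pentazocine.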

[2] = Selectivity ratio of Ki for sigma 1 receptor in guinea pig brain cortex membranes to Ki for DAT in Sprague-Dawley rat striatum membranes; assay type: cell membranes
Rattus norvegicus = species: Rattus norvegicus; assay: Selectivity ratio of Ki for SERT in Sprague-Dawley rat midbrain membranes to Ki for DAT in Sprague-Dawley rat striatum membranes
[3] = molecular target: Sodium-dependent serotonin transporter (Rattus norvegicus, UniProt P31652); assay: Displacement of [3H]citalopram from SERT in Sprague-Dawley rat midbrain membranes incubated for 60 mins by microbeta scintillation counting method; assay type: cell membranes, Membrane
[4] = molecular target: Sodium-dependent dopamine transporter (Rattus norvegicus, UniProt P23977); assay: Displacement of [3H]WIN35428 from DAT in Sprague-Dawley rat striatal membranes incubated for 120 mins by microbeta scintillation counting method; assay type: cell membranes, Striatum, Membrane
D(4) dopamine receptor = molecular target: T1, D(4) dopamine receptor (Homo sapiens, UniProt P21917); assay: Displacement of [3H]-N-methylspiperone from human D4.4 receptor expressed in HEK293 cell membranes measured after 60 mins by microbeta scintillation counting method; parameters: species or system Membrane
T1 sequence (P21917 whole entry): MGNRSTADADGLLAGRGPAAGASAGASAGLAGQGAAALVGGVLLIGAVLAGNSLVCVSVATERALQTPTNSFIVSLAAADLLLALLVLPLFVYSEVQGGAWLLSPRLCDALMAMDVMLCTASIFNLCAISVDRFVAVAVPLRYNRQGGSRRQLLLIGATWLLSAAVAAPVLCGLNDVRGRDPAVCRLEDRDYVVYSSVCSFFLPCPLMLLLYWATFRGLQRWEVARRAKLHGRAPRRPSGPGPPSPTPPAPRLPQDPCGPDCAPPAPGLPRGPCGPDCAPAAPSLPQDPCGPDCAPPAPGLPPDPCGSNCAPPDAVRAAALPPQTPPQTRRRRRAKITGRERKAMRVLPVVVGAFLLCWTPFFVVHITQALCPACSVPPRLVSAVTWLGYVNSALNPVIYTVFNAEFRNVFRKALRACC
How it was run: (§1)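 Membranes from HEK293 cells stably expressing human D2LR, D3R or D4.4R; 20 μg/well protein (D2LR, D3R) or 30 μg/well (D4.4R); [3H]-N-methylspiperone 0.4 nM final; half-log dilutions in 30% DMSO, triplicate; 60 min RT; nonspecific 10 μM (+)-butaclamol.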

D(2) dopamine receptor = D(2) dopamine receptor (Homo sapiens, UniProt P14416); assay: Displacement of [3H]-N-methylspiperone from human D2L receptor expressed in HEK293 cell membranes measured after 60 mins by microbeta scintillation counting method; parameters: species or system Membrane; how it was run: as §1
D(3) dopamine receptor = D(3) dopamine receptor (Homo sapiens, UniProt P35462); assay: Displacement of [3H]-N-methylspiperone from human D3 receptor expressed in HEK293 cell membranes measured after 60 mins by microbeta scintillation counting method; parameters: species or system Membrane; how it was run: as §1
[5] = Metabolic stability in rat liver microsomes assessed as compound remaining at 10 uM incubated for 60 mins in presence of NADPH regenerating system by LC-MS/MS analysis; assay type: ADME, Microsome; details: 1 h
[6] = Metabolic stability in rat liver microsomes assessed as compound remaining at 10 uM in presence of NADPH regenerating system by LC-MS/MS analysis; assay type: ADME, Microsome
[7] = Displacement of [3H]-Nisoxetine from NET in Sprague-Dawley rat frontal cortex membrane after 180 mins by microbeta scintillation counting method; assay type: cell membranes

Sigma non-opioid intracellular receptor 1, sequence (Q60492 whole entry): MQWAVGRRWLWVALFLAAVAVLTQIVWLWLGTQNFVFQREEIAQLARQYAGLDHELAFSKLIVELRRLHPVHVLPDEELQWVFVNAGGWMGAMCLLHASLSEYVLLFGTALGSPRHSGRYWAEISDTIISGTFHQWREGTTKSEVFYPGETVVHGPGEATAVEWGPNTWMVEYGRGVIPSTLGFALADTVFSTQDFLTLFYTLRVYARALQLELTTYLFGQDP
Sodium-dependent dopamine transporter, sequence (P23977 whole entry): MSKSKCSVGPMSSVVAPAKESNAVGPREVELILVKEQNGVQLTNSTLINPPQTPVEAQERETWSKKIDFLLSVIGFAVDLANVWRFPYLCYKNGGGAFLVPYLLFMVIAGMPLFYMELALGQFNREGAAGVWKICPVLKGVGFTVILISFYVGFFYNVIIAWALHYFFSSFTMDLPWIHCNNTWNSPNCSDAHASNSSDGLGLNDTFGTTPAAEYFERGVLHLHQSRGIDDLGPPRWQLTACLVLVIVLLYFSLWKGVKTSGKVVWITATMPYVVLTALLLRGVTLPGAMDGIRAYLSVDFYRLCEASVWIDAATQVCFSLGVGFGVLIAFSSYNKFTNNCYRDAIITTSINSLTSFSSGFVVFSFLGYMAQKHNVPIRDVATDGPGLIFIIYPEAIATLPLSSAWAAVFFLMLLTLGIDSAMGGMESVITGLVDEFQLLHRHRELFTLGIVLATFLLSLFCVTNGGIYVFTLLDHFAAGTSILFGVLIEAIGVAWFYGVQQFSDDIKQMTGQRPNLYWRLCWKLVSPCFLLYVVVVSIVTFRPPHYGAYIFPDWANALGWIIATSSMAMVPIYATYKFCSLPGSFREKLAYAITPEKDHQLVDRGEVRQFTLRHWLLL
D(3) dopamine receptor, sequence (P35462 whole entry): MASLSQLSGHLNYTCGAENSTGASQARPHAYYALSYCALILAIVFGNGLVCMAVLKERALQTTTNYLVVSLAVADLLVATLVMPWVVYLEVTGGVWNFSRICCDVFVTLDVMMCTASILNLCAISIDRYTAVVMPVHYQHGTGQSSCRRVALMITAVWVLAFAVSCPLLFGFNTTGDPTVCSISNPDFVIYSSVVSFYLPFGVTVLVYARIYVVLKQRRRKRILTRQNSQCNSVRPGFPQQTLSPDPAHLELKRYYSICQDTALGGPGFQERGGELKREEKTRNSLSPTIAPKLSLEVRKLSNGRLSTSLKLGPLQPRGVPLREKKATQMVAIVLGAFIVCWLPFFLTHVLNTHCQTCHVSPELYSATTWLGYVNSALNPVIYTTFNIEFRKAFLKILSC
Sodium-dependent serotonin transporter, sequence (P31652 whole entry): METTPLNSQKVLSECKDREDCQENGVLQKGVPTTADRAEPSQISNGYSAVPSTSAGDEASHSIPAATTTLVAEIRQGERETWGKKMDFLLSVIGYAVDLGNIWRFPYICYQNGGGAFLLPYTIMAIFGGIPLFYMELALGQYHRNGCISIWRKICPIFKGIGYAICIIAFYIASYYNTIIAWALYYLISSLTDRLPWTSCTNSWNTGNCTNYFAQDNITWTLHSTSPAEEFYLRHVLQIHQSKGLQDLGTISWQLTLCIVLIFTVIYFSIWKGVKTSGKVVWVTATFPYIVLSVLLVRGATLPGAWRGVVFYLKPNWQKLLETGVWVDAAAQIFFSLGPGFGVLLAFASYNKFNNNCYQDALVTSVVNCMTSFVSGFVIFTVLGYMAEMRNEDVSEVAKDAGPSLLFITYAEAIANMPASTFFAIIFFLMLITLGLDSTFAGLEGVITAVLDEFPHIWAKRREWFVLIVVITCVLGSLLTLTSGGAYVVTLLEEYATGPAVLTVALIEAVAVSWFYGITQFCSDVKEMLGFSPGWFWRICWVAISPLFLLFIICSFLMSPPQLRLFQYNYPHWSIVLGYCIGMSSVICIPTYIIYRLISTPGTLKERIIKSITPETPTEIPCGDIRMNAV
D(2) dopamine receptor, sequence (P14416 whole entry): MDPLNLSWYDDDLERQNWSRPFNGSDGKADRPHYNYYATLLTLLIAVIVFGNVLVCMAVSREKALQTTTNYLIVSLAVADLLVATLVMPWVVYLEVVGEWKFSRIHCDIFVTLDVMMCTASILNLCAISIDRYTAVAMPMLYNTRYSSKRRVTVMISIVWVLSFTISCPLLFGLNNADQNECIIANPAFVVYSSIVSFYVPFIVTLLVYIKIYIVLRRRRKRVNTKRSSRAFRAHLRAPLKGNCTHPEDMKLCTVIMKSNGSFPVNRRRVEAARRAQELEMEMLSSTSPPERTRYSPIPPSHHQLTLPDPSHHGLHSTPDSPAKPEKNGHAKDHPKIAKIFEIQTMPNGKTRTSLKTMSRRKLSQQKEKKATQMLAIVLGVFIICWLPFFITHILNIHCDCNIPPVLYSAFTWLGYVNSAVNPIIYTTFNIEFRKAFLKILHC

| SMILES | pKi [1] | Ratio Ki [2] | Ratio Ki (Rattus norvegicus) | pKi [3] | pKi [4] | pKi (D(4) dopamine receptor) | pKi (D(2) dopamine receptor) | pKi (D(3) dopamine receptor) | Stabilty [5] [%] | Stabilty [6] [%] | pKi [7] |
| --- | --- | --- | --- | --- | --- | --- | --- | --- | --- | --- | --- |
| Fc1ccc(C(SCCN2CCC(NCc3ccc(Cl)cc3)CC2)c2ccc(F)cc2)cc1 | 7.20 | 0.72 | 4.59 |  |  |  |  |  |  |  |  |
| Fc1ccc(C(SCCNC2CCN(Cc3cc4ccccc4[nH]3)CC2)c2ccc(F)cc2)cc1 | 6.69 |  |  |  |  |  |  |  |  |  |  |
| O=C(c1ccccc1F)N1CCC(NCC[S+]([O-])C(c2ccc(F)cc2)c2ccc(F)cc2)CC1 (stereo unspecified) | 5.88 | 2.16 | 23.5 | 4.85 | 6.22 |  |  |  |  |  |  |
| Fc1ccc(C(SCCN2CCC(NCc3ccccc3)CC2)c2ccc(F)cc2)cc1 | 7.22 | 0.56 | 3.06 |  |  |  |  |  |  |  |  |
| [O-][S+](CCN1CCN(CC(O)Cc2ccccc2)CC1)C(c1ccc(F)cc1)c1ccc(F)cc1 (stereo unspecified) | 7.38 |  |  | 4.90 | 8.59 |  |  |  |  |  |  |
| CC(C)(C)C(=O)N1CCC(NCC[S+]([O-])C(c2ccc(F)cc2)c2ccc(F)cc2)CC1 (stereo unspecified) | 4.95 | 1.1 | 3.14 |  |  |  |  |  |  |  |  |
| CN(CCSC(c1ccc(F)cc1)c1ccc(F)cc1)C1CCN(C(=O)c2ccccc2F)CC1 | 8.23 | 0.03 | 4.47 | 6.00 | 6.65 |  |  |  |  |  |  |
| O=C(C1CC1)N1CCC(NCCSC(c2ccc(F)cc2)c2ccc(F)cc2)CC1 | 7.33 | 0.26 | 5.67 |  |  |  |  |  |  |  |  |
| CC(C)(C)C(=O)N1CCC(NCCSC(c2ccc(F)cc2)c2ccc(F)cc2)CC1 | 6.79 |  |  |  |  | 4.92 | 5.22 | 5.47 |  |  |  |
| NC(=O)C[S+]([O-])C(c1ccccc1)c1ccccc1 (racemic) [MODAFINIL] |  |  |  |  |  | < 4.00 | < 4.00 | 4.41 |  |  |  |
| CN(CC[S+]([O-])C(c1ccc(F)cc1)c1ccc(F)cc1)C1CCN(C(=O)c2ccccc2F)CC1 (stereo unspecified) | 6.29 | 0.07 | 34 | 3.60 | 5.13 |  |  |  |  |  |  |
| Fc1ccc(CNC2CCN(CCSC(c3ccc(F)cc3)c3ccc(F)cc3)CC2)cc1 | 7.38 | 0.74 | 4.79 |  |  |  |  |  |  |  |  |
| Fc1ccc(C(SCCNC2CCN(Cc3ccc(Cl)cc3)CC2)c2ccc(F)cc2)cc1 | 7.34 | 1.15 | 9.04 |  |  |  |  |  |  |  |  |
| Fc1ccc(C(SCCNC2CCN(Cc3cc4ccccc4o3)CC2)c2ccc(F)cc2)cc1 | 6.69 | 1.71 | 5.79 | 6.16 | 6.92 |  |  |  |  |  |  |
| [O-][S+](CCNC1CCN(CC(O)Cc2ccccc2)CC1)C(c1ccc(F)cc1)c1ccc(F)cc1 (stereo unspecified) | 6.45 | 3.82 | 6.53 |  |  |  | 5.18 | 5.26 | 22 | 100 |  |
| Fc1ccc(C(SCCNC2CCN(Cc3ccc(C(F)(F)F)cc3)CC2)c2ccc(F)cc2)cc1 | 6.73 |  |  |  |  |  |  |  |  |  |  |
| CC(C)(C)CN1CCC(NCC[S+]([O-])C(c2ccc(F)cc2)c2ccc(F)cc2)CC1 (stereo unspecified) | 6.27 | 1.26 | 16.2 |  |  |  |  |  |  |  |  |
| O=C(c1ccc(F)cc1)N1CCC(NCCSC(c2ccc(F)cc2)c2ccc(F)cc2)CC1 | 7.49 | 4.59 | 69.5 |  | 8.15 | 5.04 | 5.05 | 5.28 | 24 | 100 | 6.59 |
| Fc1ccc(C(SCCNC2CCN(CC3CC3)CC2)c2ccc(F)cc2)cc1 | 6.57 | 0.66 | 3.93 |  |  |  |  |  |  |  |  |
| Fc1ccc(CN2CCC(NCCSC(c3ccc(F)cc3)c3ccc(F)cc3)CC2)cc1 | 7.88 | 0.52 | 10.9 |  |  | 6.01 | 5.53 | 6.04 | 70 | 100 |  |

| SMILES | pKi [1] | Ratio Ki [2] | Ratio Ki (Rattus norvegicus) | pKi [3] | pKi [4] | pKi (D(4) dopamine receptor) | pKi (D(2) dopamine receptor) | pKi (D(3) dopamine receptor) | Stabilty [5] [%] | Stabilty [6] [%] | pKi [7] |
| --- | --- | --- | --- | --- | --- | --- | --- | --- | --- | --- | --- |
| Fc1ccc(C(SCCN2CCC(NCc3ccc(C(F)(F)F)cc3)CC2)c2ccc(F)cc2)cc1 | 6.79 |  |  |  |  |  |  |  |  |  |  |
| CC(C)N(CCSC(c1ccc(F)cc1)c1ccc(F)cc1)C1CCN(C(=O)c2ccccc2F)CC1 | 6.90 | 0.08 | 10.7 | 4.79 | 5.82 |  |  |  |  |  |  |
| NC(=O)C[S+]([O-])C(c1ccc(F)cc1)c1ccc(F)cc1 (racemic) | < 4.00 | > 24 | 11.9 | 4.31 | 5.39 |  |  |  |  |  |  |
| O=C(c1cc2ccccc2o1)N1CCC(NCCSC(c2ccc(F)cc2)c2ccc(F)cc2)CC1 | 6.52 |  |  |  |  |  |  |  |  |  |  |
| O=C(c1cc2ccccc2[nH]1)N1CCC(NCCSC(c2ccc(F)cc2)c2ccc(F)cc2)CC1 | 5.95 |  |  |  | 6.75 |  |  |  |  |  |  |
| CC(O)CN1CCN(CC[S+]([O-])C(c2ccc(F)cc2)c2ccc(F)cc2)CC1 (stereo unspecified) | 6.34 |  |  | 4.01 |  |  |  |  |  |  | < 4.00 |
| NC(=O)C[S@@+]([O-])C(c1ccc(F)cc1)c1ccc(F)cc1 | < 4.00 | > 21 | 8.05 | 4.41 | 5.32 |  |  |  |  |  |  |
| OC(Cc1ccccc1)CN1CCC(NCCSC(c2ccc(F)cc2)c2ccc(F)cc2)CC1 (stereo unspecified) | 6.51 |  |  |  | 7.50 | 5.66 | 5.40 | 6.16 | 74 | 100 | 6.23 |
| Fc1ccc(C(SCCNC2CCN(CCc3ccccc3)CC2)c2ccc(F)cc2)cc1 | 7.24 | 1.83 | 4.57 |  |  |  |  |  |  |  |  |
| CC(C)(C)CN1CCC(NCCSC(c2ccc(F)cc2)c2ccc(F)cc2)CC1 | 6.50 | 1.13 | 3.39 |  |  |  |  |  |  |  |  |
| Fc1ccc(C(SCCNC2CCN(Cc3ccccc3)CC2)c2ccc(F)cc2)cc1 | 8.42 | 0.12 | 12.4 |  |  |  |  |  |  |  |  |
| CC(O)CN1[C@H](C)CN(CCSC(c2ccc(F)cc2)c2ccc(F)cc2)C[C@@H]1C (stereo partly specified) |  | 0.243 | 641 |  |  |  | 4.92 | 5.83 |  |  |  |
| CN(CCSC(c1ccc(F)cc1)c1ccc(F)cc1)C1CCN(C(=O)c2ccc(F)cc2)CC1 | 8.15 | 0.04 | 12.8 | 5.61 | 6.72 |  |  |  |  |  |  |
| OC(CNC1CCN(CCSC(c2ccc(F)cc2)c2ccc(F)cc2)CC1)Cc1ccccc1 (stereo unspecified) | 7.06 | 1.84 | 1.4 |  |  | 5.57 | 5.64 | 6.15 | 69 | 100 |  |
| O=C(c1ccccc1F)N1CCC(NCCSC(c2ccc(F)cc2)c2ccc(F)cc2)CC1 | 8.45 | 0.08 | 7.61 | 6.45 | 7.34 |  |  |  |  |  |  |
| O=C(c1ccc(F)cc1F)N1CCC(NCC[S+]([O-])C(c2ccc(F)cc2)c2ccc(F)cc2)CC1 (stereo unspecified) | 6.77 | 0.3 | 8.17 | 5.34 | 6.25 |  |  |  |  |  |  |
| CC(O)CN1CCN(CCSC(c2ccc(F)cc2)c2ccc(F)cc2)CC1 (stereo unspecified) | 8.65 |  |  | 5.17 | 7.42 |  |  |  |  |  |  |
| O=C(c1ccccc1)N1CCC(NCC[S+]([O-])C(c2ccc(F)cc2)c2ccc(F)cc2)CC1 (stereo unspecified) | 6.23 |  |  |  |  |  |  |  |  |  |  |
| NC(=O)C[S@+]([O-])C(c1ccc(F)cc1)c1ccc(F)cc1 | < 4.00 | > 34 | 5.05 | 4.82 | 5.53 |  |  |  |  |  |  |
